Experimental data from ChEMBL document CHEMBL1649122, “Abc1p is a multidrug efflux transporter that tips the balance in favor of innate azole resistance in Candida krusei” (2009).
≈ marks a conversion by molar mass, not a printed value. Calls of active or inactive are those of the source. The calls are words filed in the database; no cut-off is given here.

Legend:
[1] = target: ATP binding cassette transporter Abc1p (Issatchenkia orientalis) (UniProt Q09GQ4); test: Inhibition of Candida krusei B2399 Abc1p assessed as reduction of fluconazole MIC at 2.5 ug/ml after 48 hrs by checkerboard susceptibility assay; conditions: Pichia kudriavzevii
Procedure, shortened: (§1)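 Checkerboard liquid microdilution in CSM (pH 7.0). FLC or ITC MICs of AD/CkABC1g or C. krusei B2399 were measured across a range of milbemycin concentrations. Interaction was expressed as fractional inhibitory concentration index (FICI).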

[2] = target: ATP binding cassette transporter Abc1p (Issatchenkia orientalis) (UniProt Q09GQ4); test: Inhibition of Candida krusei Abc1p expressed in Saccharomyces cerevisiae isolate AD assessed as reduction of itraconazole MIC at 1 ug after 48 hrs by agarose diffusion assay; conditions: Pichia kudriavzevii
[3] = target: ATP binding cassette transporter Abc1p (Issatchenkia orientalis) (UniProt Q09GQ4); test: Inhibition of Candida krusei B2399 Abc1p assessed as reduction of itraconazole MIC at 2.5 ug/ml after 48 hrs by checkerboard susceptibility assay; conditions: Pichia kudriavzevii; procedure, shortened: as §1
[4] = target: ATP binding cassette transporter Abc1p (Issatchenkia orientalis) (UniProt Q09GQ4); test: Inhibition of Candida krusei Abc1g expressed in Saccharomyces cerevisiae isolate ADdelta assessed as reduction of itraconazole MIC at 2.5 ug/ml after 48 hrs by checkerboard susceptibility assay; conditions: Pichia kudriavzevii; procedure, shortened: as §1
[5] = target: ATP binding cassette transporter Abc1p (Issatchenkia orientalis) (UniProt Q09GQ4); test: Inhibition of Candida krusei IF011 Abc1p assessed as reduction of itraconazole MIC at 1 ug after 48 hrs by agarose diffusion assay; conditions: Pichia kudriavzevii
[6] = target: ATP binding cassette transporter Abc1p (Issatchenkia orientalis) (UniProt Q09GQ4); test: Inhibition of Candida krusei B2399 Abc1p assessed as reduction of itraconazole MIC at 1 ug after 48 hrs by agarose diffusion assay; conditions: Pichia kudriavzevii
[7] = target: ATP binding cassette transporter Abc1p (Issatchenkia orientalis) (UniProt Q09GQ4); test: Inhibition of Candida krusei Abc1g expressed in Saccharomyces cerevisiae isolate ADdelta assessed as reduction of fluconazole MIC at 2.5 ug/ml after 48 hrs by checkerboard susceptibility assay; conditions: Pichia kudriavzevii; procedure, shortened: as §1
Saccharomyces cerevisiae [8] = test: Fold resistant, ratio of MIC for Saccharomyces cerevisiae isolate ADdelta overexpressing Saccharomyces cerevisiae ERG11 to MIC for Saccharomyces cerevisiae isolate ADdelta overexpressing Abc1p; format: functional
Procedure, shortened: (§2)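 Fold resistance is the ratio of azole MICs between S. cerevisiae overexpressing strains. The MICs were measured by liquid broth microdilution in CSM medium at pH 7.0. The ERG11 or ABC1 constructs are integrated at the PDR5 locus.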

Pichia kudriavzevii [9] = test: Antimicrobial activity against Candida krusei B2399 after 48 hrs by liquid microdilution assay; format: functional; conditions: B2399, 48 h
Procedure, shortened: (§3)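 Liquid broth microdilution susceptibility assay in CSM medium at pH 7.0, which was also the medium used for the expression studies. Fungal strains were maintained in YPD. The S. cerevisiae test strains carry C. krusei ABC1 or fungal ERG11 alleles integrated at the chromosomal PDR5 locus.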

Saccharomyces cerevisiae [10] = test: Antimicrobial activity against Saccharomyces cerevisiae isolate ADdelta overexpressing Saccharomyces cerevisiae ERG11 after 48 hrs by liquid microdilution assay; format: functional; procedure, shortened: as §3
Pichia kudriavzevii [11] = test: Increase in ERG11 mRNA expression in Candida krusei B2399 at 2 times MIC concentration after 1 hr by hot-phenol extraction based Northern blotting; format: functional, organism-based
Procedure, shortened: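 Logarithmically grown C. krusei B2399 was exposed to azole for 60 min (2x MIC for VRC, MCZ and ITC; 1x MIC for FLC) alongside an untreated control. Total RNA was extracted with hot phenol, and 10 µg was run on 1.2% denaturing agarose. It was Northern blotted and probed with a radiolabeled ERG11 fragment. ACT1 mRNA served as internal control, with EtBr-stained rRNA showing loading.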

Saccharomyces cerevisiae [12] = test: Antimicrobial activity against Saccharomyces cerevisiae isolate ADdelta overexpressing Candida albicans ERG11A after 48 hrs by liquid microdilution assay; format: functional; procedure, shortened: as §3
Pichia kudriavzevii [13] = test: Antimicrobial activity against Candida krusei NZCDC 89.021 after 48 hrs by liquid microdilution assay; format: functional; conditions: NZCDC 89.021, 48 h; procedure, shortened: as §3
Saccharomyces cerevisiae [14] = test: Fold resistant, ratio of MIC for Saccharomyces cerevisiae isolate ADdelta overexpressing Candida albicans ERG11A to MIC for Saccharomyces cerevisiae isolate ADdelta overexpressing Abc1p; format: functional; procedure, shortened: as §2
[15] = target: ATP binding cassette transporter Abc1p (Issatchenkia orientalis) (UniProt Q09GQ4); test: Inhibition of Candida krusei ABC1 expressed in Saccharomyces cerevisiae isolate ADdelta at 0.026 nM; conditions: Pichia kudriavzevii
Procedure, shortened: (§4)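 Agarose disk-diffusion test of S. cerevisiae AD overexpressing C. krusei Abc1p, with the parent AD strain as comparison. Cells were pregrown from YPD overnight into CSM to mid-log at 30°C. They were seeded at OD600 0.008 in CSM with 0.6% agarose, overlaid on CSM agar (pH 7.0). Paper disks carrying set nmol amounts of xenobiotic were applied, and plates were incubated at 30°C for 48 h before reading growth inhibition zones.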

Saccharomyces cerevisiae [16] = test: Antimicrobial activity against Saccharomyces cerevisiae isolate ADdelta overexpressing Abc1p after 48 hrs by liquid microdilution assay; format: functional; procedure, shortened: as §3
Pichia kudriavzevii [17] = test: Antimicrobial activity against Candida krusei IFO0011 after 48 hrs by CLSI method; format: functional; conditions: IFO0011, 48 h
Procedure, shortened: (§5)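 Azole MICs were determined by the CLSI M27-A2 broth microdilution reference method. They were interpreted against the CLSI breakpoints. Strains were maintained in YPD medium (1% yeast extract, 2% peptone, 2% glucose).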

Saccharomyces cerevisiae [18] = test: Antimicrobial activity against Saccharomyces cerevisiae isolate AD overexpressing Candida krusei ERG11C after 48 hrs by liquid microdilution assay; format: functional; procedure, shortened: as §3
Pichia kudriavzevii [19] = test: Antimicrobial activity against Candida krusei NZCDC 90.147 after 48 hrs by CLSI method; format: functional; procedure, shortened: as §5
Pichia kudriavzevii [20] = test: Antimicrobial activity against Candida krusei B2399 after 48 hrs by CLSI method; format: functional; conditions: B2399, 48 h; procedure, shortened: as §5
Pichia kudriavzevii [21] = test: Antimicrobial activity against Candida krusei NZCDC 89.221 after 48 hrs by liquid microdilution assay; format: functional; conditions: NZCDC 89.221, 48 h; procedure, shortened: as §3
Pichia kudriavzevii [22] = test: Antimicrobial activity against Candida krusei NZCDC 89.102 after 48 hrs by CLSI method; format: functional; procedure, shortened: as §5
Pichia kudriavzevii [23] = test: Antimicrobial activity against Candida krusei NZCDC 89.021 after 48 hrs by CLSI method; format: functional; conditions: NZCDC 89.021, 48 h; procedure, shortened: as §5
Pichia kudriavzevii [24] = test: Antimicrobial activity against Candida krusei NZCDC 89.221 after 48 hrs by CLSI method; format: functional; procedure, shortened: as §5
Saccharomyces cerevisiae [25] = test: Fold resistant, ratio of MIC for Saccharomyces cerevisiae isolate ADdelta overexpressing Candida krusei ERG11C to MIC for Saccharomyces cerevisiae isolate ADdelta overexpressing Abc1p; format: functional; procedure, shortened: as §2
Saccharomyces cerevisiae [26] = test: Antimicrobial activity against Saccharomyces cerevisiae isolate ADdelta overexpressing Candida krusei ERG11g after 48 hrs by liquid microdilution assay; format: functional; procedure, shortened: as §3
Pichia kudriavzevii [27] = test: Antimicrobial activity against Candida krusei NZCDC 89.102 after 48 hrs by liquid microdilution assay; format: functional; conditions: NZCDC 89.102, 48 h; procedure, shortened: as §3
Saccharomyces cerevisiae [28] = test: Fold resistant, ratio of MIC for Saccharomyces cerevisiae isolate ADdelta overexpressing Candida krusei ERG11g to MIC for Saccharomyces cerevisiae isolate ADdelta overexpressing Abc1p; format: functional; procedure, shortened: as §2
Pichia kudriavzevii [29] = test: Antimicrobial activity against Candida krusei NZCDC 90.147 after 48 hrs by liquid microdilution assay; format: functional; conditions: NZCDC 90.147, 48 h; procedure, shortened: as §3
Pichia kudriavzevii [30] = test: Antimicrobial activity against Candida krusei IFO0011 after 48 hrs by liquid microdilution assay; format: functional; conditions: IFO0011, 48 h; procedure, shortened: as §3
[31] = target: ATP binding cassette transporter Abc1p (Issatchenkia orientalis) (UniProt Q09GQ4); test: Inhibition of Candida krusei ABC1 expressed in Saccharomyces cerevisiae isolate ADdelta at 0.36 nM; conditions: Pichia kudriavzevii; procedure, shortened: as §4
[32] = target: ATP binding cassette transporter Abc1p (Issatchenkia orientalis) (UniProt Q09GQ4); test: Inhibition of Candida krusei B2399 Abc1p assessed as fractional inhibitory concentration index at 2.5 ug/ml after 48 hrs by checkerboard susceptibility assay; conditions: Pichia kudriavzevii
Procedure, shortened: (§6)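 Checkerboard susceptibility assay combining the Abc1p inhibitor with FLC or ITC. MICs were determined at various inhibitor concentrations. The fractional inhibitory concentration index was calculated for each combination.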

[33] = target: ATP binding cassette transporter Abc1p (Issatchenkia orientalis) (UniProt Q09GQ4); test: Inhibition of Candida krusei […] expressed in Saccharomyces cerevisiae isolate ADdelta assessed as fractional inhibitory concentration index at 2.5 ug/ml after 48 hrs by checkerboard susceptibility assay; conditions: Pichia kudriavzevii; procedure, shortened: as §6

Structure (SMILES) | Activity [2] | Activity [5] | Activity [6] | ratio (Saccharomyces cerevisiae [8]) | MIC (Pichia kudriavzevii [9]) | MIC (Saccharomyces cerevisiae [10]) | Activity (Pichia kudriavzevii [11]) | MIC (Saccharomyces cerevisiae [12]) | MIC (Pichia kudriavzevii [13]) | ratio (Saccharomyces cerevisiae [14]) | MIC (Saccharomyces cerevisiae [16]) | MIC (Pichia kudriavzevii [17]) | MIC (Saccharomyces cerevisiae [18]) | MIC (Pichia kudriavzevii [19]) | MIC (Pichia kudriavzevii [20]) | MIC (Pichia kudriavzevii [21]) | MIC (Pichia kudriavzevii [22]) | MIC (Pichia kudriavzevii [23]) | MIC (Pichia kudriavzevii [24]) | ratio (Saccharomyces cerevisiae [25]) | further results
CC1=C[C@H]2C(=O)O[C@H]3C[C@@H](C/C=C(\C)C[C@@H](C)/C=C/C=C(\C)[C@]2(O)[C@H](O)[C@@H]1O)O[C@@]1(CC[C@H](C)[C@@H](C)O1)C3 | Active | Active | Active | – | – | – | – | – | – | – | – | – | – | – | – | – | – | – | – | – | Activity [1]: Active; Activity [3]: Active; Activity [4]: Active; Activity [7]: Active
CC(C)=CC(=O)OCC1=C[C@H]2C(=O)O[C@H]3C[C@@H](C/C=C(\C)C[C@@H](C)/C=C/C=C4\CO[C@H]([C@@H]1O)[C@@]42O)O[C@@]1(CC[C@H](C)[C@@H](C)O1)C3 | Active | Active | Active | – | – | – | – | – | – | – | – | – | – | – | – | – | – | – | – | – | –
Clc1ccc(COC(Cn2ccnc2)c2ccc(Cl)cc2Cl)c(Cl)c1 (stereo unspecified) [MICONAZOLE] | – | – | – | 4 | 2 µg/mL (≈ 4.81 µM) | 0.031 µg/mL (≈ 0.0745 µM) | Active | 0.063 µg/mL (≈ 0.151 µM) | 4 µg/mL (≈ 9.61 µM) | 8 | 0.0078 µg/mL (≈ 0.0187 µM) | 4 µg/mL (≈ 9.61 µM) | 0.125 µg/mL (≈ 0.3 µM) | 4 µg/mL (≈ 9.61 µM) | 4 µg/mL (≈ 9.61 µM) | 4 µg/mL (≈ 9.61 µM) | 2 µg/mL (≈ 4.81 µM) | 2 µg/mL (≈ 4.81 µM) | 2 µg/mL (≈ 4.81 µM) | 16 | Activity [15]: inactive; MIC (Saccharomyces cerevisiae [26]): 0.5 µg/mL (≈ 1.2 µM); MIC (Pichia kudriavzevii [27]): 4 µg/mL (≈ 9.61 µM); ratio (Saccharomyces cerevisiae [28]): 64
CCC(C)n1ncn(-c2ccc(N3CCN(c4ccc(OCC5COC(Cn6cncn6)(c6ccc(Cl)cc6Cl)O5)cc4)CC3)cc2)c1=O (stereo unspecified) [ITRACONAZOLE] | – | – | – | 8 | 0.5 µg/mL (≈ 0.709 µM) | 0.25 µg/mL (≈ 0.354 µM) | Active | 0.125 µg/mL (≈ 0.177 µM) | 1 µg/mL (≈ 1.42 µM) | 4 | 0.031 µg/mL (≈ 0.0439 µM) | 0.25 µg/mL (≈ 0.354 µM) | 0.063 µg/mL (≈ 0.0893 µM) | 0.25 µg/mL (≈ 0.354 µM) | 0.25 µg/mL (≈ 0.354 µM) | 1 µg/mL (≈ 1.42 µM) | 0.25 µg/mL (≈ 0.354 µM) | 0.25 µg/mL (≈ 0.354 µM) | 0.125 µg/mL (≈ 0.177 µM) | 2 | MIC (Pichia kudriavzevii [29]): 1 µg/mL (≈ 1.42 µM); MIC (Pichia kudriavzevii [30]): 1 µg/mL (≈ 1.42 µM); Activity [31]: inactive; fractional inhibitory concentration index (FICI) [32]: 0.298; fractional inhibitory concentration index (FICI) [33]: 0.104; MIC (Saccharomyces cerevisiae [26]): 4 µg/mL (≈ 5.67 µM); MIC (Pichia kudriavzevii [27]): 2 µg/mL (≈ 2.83 µM); ratio (Saccharomyces cerevisiae [28]): 128
